Only some compounds are listed: those with a hit (about 2.3% of all), similar ones and a draw of the others.
Rpn11 block: blocks the human proteasome subunit Rpn11. human 26S proteasome, Ub4-pepOG fluorescence polarization; 20S core pre-blocked with epoxomicin. hit rate 0.59% among 360,000. inhibition, % at 20 µM. O00487;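 active means inhibition at 20 µM, scaled to each plate's controls, above about 33%, limit read from the data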
Target sequence (O00487 whole entry, looked up): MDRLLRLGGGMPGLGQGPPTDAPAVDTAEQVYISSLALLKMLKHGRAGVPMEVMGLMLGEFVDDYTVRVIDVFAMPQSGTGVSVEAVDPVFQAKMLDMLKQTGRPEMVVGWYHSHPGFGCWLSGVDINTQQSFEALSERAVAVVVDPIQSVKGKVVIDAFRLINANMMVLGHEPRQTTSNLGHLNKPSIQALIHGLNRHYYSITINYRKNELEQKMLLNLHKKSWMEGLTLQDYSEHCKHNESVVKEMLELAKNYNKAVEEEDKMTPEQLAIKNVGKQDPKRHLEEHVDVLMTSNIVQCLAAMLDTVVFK
DNMT1 inh: blocks human DNA methyltransferase DNMT1; DNMT1 molecular beacon, Hinp1I cleavage, fluorescence; P26358; inhibition (reported as % activation of signal), % at 10 µM; AID 588458; hit rate 0.83% among 360,000; in the data active means inhibition above about 50%
SUMO1-SIM PPI: alters human SUMO1 binding to SIM partners. P63165. SUMO1 binding to a labelled peptide, TR-FRET, 1 h. inhibition, % at 20 µM. hit rate 0.33% among 360,000. AID 602429; in the data active means inhibition above about 37%
Scp1 inh: inhibitors of human Scp-1 phosphatase; hit rate 0.88% among 340,000; inhibition, % at 20 µM; Recombinant Scp1, phosphopeptide, malachite green phosphate absorbance;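 active means inhibition above about 50% at 20 µM, limit read from the data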;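 further: plate controls were DMSO wells with enzyme for no effect and wells lacking enzyme for full effect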
Target sequence (Q9GZU7 76-261 limits assumed): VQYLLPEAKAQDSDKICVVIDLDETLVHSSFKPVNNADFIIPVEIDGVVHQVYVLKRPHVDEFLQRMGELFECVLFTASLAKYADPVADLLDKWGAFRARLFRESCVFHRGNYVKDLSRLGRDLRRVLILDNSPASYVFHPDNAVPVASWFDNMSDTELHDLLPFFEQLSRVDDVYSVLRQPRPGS
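assay system = SCP-1 phosphatase catalytic domain, residues 76-261 | buffer or medium = 50 mM Tris acetate pH 5.5, 0.005% Tween-20, 10 mM MgCl2 | incubation = enzyme reaction 45 min at room temperature, colour 5 min, stabilisation 30 min | signal = Phosphate-binding colour reagent, absorbance read at 630 nm | measure = % inhibition at 20 µM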
LMPTP block: blocks human LMPTP phosphatase. P24666. recombinant LMPTP-A, OMFP fluorogenic substrate, fluorescence intensity. inhibition, % at 20 µM. hit rate 0.22% among 360,000. AID 651560;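 active means compounds that cut the enzyme signal by at least half of the control window in the single-dose screen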;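 further: plate controls were DMSO wells with enzyme plus substrate for no effect and substrate without enzyme for full effect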
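Assay system: LMPTP-A enzyme. Input: 0.625 nM LMPTP-A final. Probe or stimulus: 400 µM OMFP. Compound dosing: single 20 µM dose. Schedule: 50 min dark incubation at room temperature. Detection: fluorescence intensity of OMFP turnover product. Read-out: percent inhibition versus substrate-only and uninhibited controls. Benchmarks: no-enzyme low control, uninhibited high control.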
STEP inh: blocks human striatal-enriched tyrosine phosphatase | P54829 | recombinant STEP, OMFP fluorogenic substrate, fluorescence | inhibition, % at 20 µM | hit rate 0.25% among 360,000 | AID 588621;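 active means inhibition at 20 µM, scaled per plate between control wells, above about 37%, limit read from the data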;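 further: 0% = DMSO with enzyme and substrate and 100% = substrate only without enzyme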
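System: STEP (striatal-enriched tyrosine phosphatase) enzyme, cell-free; medium: Bis-Tris pH 6.0 buffer with DTT, detergent; dosing: 20 µM, 1% DMSO; times: reaction 20 min, ambient temperature; detection: fluorescence, 480/540 nm; read-out basis: normalized % inhibition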
Scp1 confirm: Scp-1 (human) inhibition, single-dose confirmed; shares compounds with Scp1 inh; recombinant SCP-1 catalytic domain, phosphate release, malachite green absorbance; inhibition, % at 20 µM; hit rate 61% among 2,500; AID 540281;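 further: plate controls were DMSO with enzyme for no effect and buffer wells lacking enzyme for full effect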
Scp-1 MG ctr: interferes with malachite green readout, flagging false Scp-1 hits | shares compounds with Scp1 inh | Colorimetric interference counterscreen, malachite green absorbance 630 nm | apparent inhibition (interference), % at 20 µM | 2,500 tested, under 10 active | AID 540313;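 further: compounds added after enzyme reaction finished so only phosphate colour detection is probed; plate controls were DMSO wells with completed Scp-1 reaction for no effect and substrate wells lacking enzyme for full effect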
Scp1 DSF: Scp-1 (human) binding by thermal shift; shares compounds with Scp1 inh; Recombinant SCP1, Sypro Orange thermal shift Tm; thermal shift relative to vanadate control, % at 40 µM; hit rate 25% among 1,500; AID 540329;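 active means substances whose mean melting-temperature shift, as a percentage of the reference inhibitor's shift, reaches about 5.3%, limit read from the data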;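 further: 0% = Tm of DMSO wells and 100% = Tm with sodium orthovanadate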
DNMT1 interf DR: counter-screen for DNMT1 inhibitors: spectral interference, dose response; IC50, µM; 200 tested, under 10 active; shares compounds with DNMT1 inh; molecular beacon fluorescence; AID 602382; call rule not given here
DNMT1 confirm: confirmation of human DNMT1 inhibitors. DNMT1 molecular beacon HinP1I cleavage, fluorescence. shares compounds with DNMT1 inh. hit rate 8% among 2,300. AID 602385. inhibition, % at 10 µM;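 active means average inhibition of at least 30% in the single-concentration confirmation test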
Beacon interf: beacon fluorescence artifact counter-screen | shares compounds with DNMT1 inh | DNMT1 molecular beacon spectral interference counterscreen, fluorescence 485/520 | activation (fluorescence interference), % at 10 µM | hit rate 1% among 2,300 | AID 602387;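 active means activation of at least 30% at 10 µM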;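 further: DNMT1 catalytic domain with a HinP1I cleavage step and a FAM/dabcyl DNA beacon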
The depositor's hits bear a star; / = no result shown.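 How the source made its calls, unless noted: active means inhibition of at least 30% at 20 µM; inactive means the rest.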

SMILES | Rpn11 block | DNMT1 inh | SUMO1-SIM PPI | Scp1 inh | LMPTP block | STEP inh | Scp1 confirm | Scp-1 MG ctr | Scp1 DSF | DNMT1 confirm | Beacon interf | others
CCC(=O)Nc1cc(C(=O)O)ccc1S(=O)(=O)c1ccc(C)cc1 | -10 | 63* | 7 | 67* | -1 | 9 | 57* | -5 | 4 | -1 | 1
COc1cccc(/C=C2/Oc3ccccc3N(CC(=O)NCC3CCCO3)C2=O)c1 (centres undefined) | 3 | 3 | -9 | -11 | 1 | -1 | / | / | / | / | /
Cc1cc2oc(=O)cc(-c3cc4ccccc4o3)c2cc1O | -8 | 81* | 14 | 91* | 66* | 35 | 79* | -10 | 4 | 1 | 1
O=C(Nc1ccccc1)c1ccc2nc(-c3ccco3)c(-c3ccco3)nc2c1 | 2 | 83* | 33 | 71* | 42 | 4 | 15 | -15 | / | 4 | 4
COC(=O)c1ccc(COC(=O)c2ccccn2)cc1 | -8 | 2 | -3 | -16 | -2 | 1 | / | / | / | / | /
O=C(Nc1ccc(O)c(-c2nc3ccccc3s2)c1)C1=COCCO1 | 7 | -6 | -117 | -11 | 1 | -1 | / | / | / | / | /
CCN1CCN(CCCNC(=O)c2ccc3c(Cl)c4c(nc3c2)CCCC4)CC1 | -12 | 1 | -19 | 9 | -4 | 4 | / | / | / | / | /
O=C(CSc1nnc(Nc2ccccc2F)s1)NCc1ccco1 | -18 | 76* | 13 | 83* | 21 | -1 | 63* | -14 | 4 | 2 | -2
CCCOc1ccc(/C=c2\sc3nc(-c4ccco4)nn3c2=O)cc1OCC | -11 | 73* | 14 | 84* | 2 | 1 | 9 | -25 | / | 3 | 1
Nc1nc(SCC(=O)Nc2ncc(Cl)cc2Cl)n[nH]1 | -1 | 20 | 8 | 26 | -1 | 1 | / | / | / | / | /
O=C(Nc1nccs1)c1cc(-c2ccco2)nc2ccccc12 | -26 | 55* | 1 | 50* | 21 | -2 | 60* | -10 | 8.6* | 16 | -1
NC(=O)c1ccc(NC(=O)COC(=O)/C=C/c2ccc(Br)o2)cc1 | 6 | 90* | 62* | 74* | 43 | 24 | 68* | -5 | -1 | 2 | 0
O=C1[C@H](Cc2ccccc2)NCCCC[C@H](c2ccco2)N1Cc1ccccc1 | 2 | 0 | -1 | -4 | 2 | 1 | / | / | / | / | /
O=C(O)c1cccc(-n2cccc2/C=C2/SC(=O)N(CC(=O)N3CCCC3)C2=O)c1 | -14 | 70* | -1 | 67* | 1 | 23 | 54* | -20 | -8 | 2 | 4
COc1cccc(NC(=O)C2CCCC2)c1 | -2 | 3 | -3 | -8 | -1 | 1 | / | / | / | / | /

Screens: PubChem, Sanford-Burnham Center for Chemical Genomics
